Reference: ChEMBL document CHEMBL4229376, “Optimization of the pharmacokinetic properties of potent anti-trypanosomal triazine derivatives” (Eur J Med Chem, 2018)
Active and inactive are the calls of the source. The calls are words filed in the database; no cut-off is given here.

Assays:
[1] = test system: Trypanosoma brucei brucei; test: Antitrypanosomal activity against suramin-sensitive Trypanosoma brucei brucei Squib 427 after 72 hrs by resazurin dye-based fluorimetric analysis; assay type: functional, organism-based; settings: Squib 427, 72 h
Leishmania infantum = test: Antileishmanial activity against Leishmania infantum MHOM/MA (BE)/67 amastigotes infected in primary peritoneal mouse macrophages after 120 hrs by giemsa staining-based microscopic analysis; assay type: functional, organism-based; settings: MHOM/MA (BE)/67, 120 h
[2] = Drug metabolism in mouse liver microsomes assessed as CYP450 mediated compound […] by measuring parent compound remaining at 5 uM after 30 mins in presence of NADPH by UPLC/MS/ESI analysis; assay type: ADME; settings: read-out: Stability
[3] = Drug metabolism in mouse liver microsomes assessed as CYP450 mediated compound […] by measuring parent compound remaining at 5 uM after 60 mins in presence of NADPH by UPLC/MS/ESI analysis; assay type: ADME; settings: read-out: Stability
[4] = Drug metabolism in human liver microsomes assessed as CYP450 mediated compound […] by measuring parent compound remaining at 5 uM after 15 mins in presence of NADPH by UPLC/MS/ESI analysis; assay type: ADME; settings: read-out: Stability
[5] = Drug metabolism in human liver microsomes assessed as UGT mediated compound […] by measuring parent compound remaining at 5 uM after 30 mins in presence of UDPGA by UPLC/MS/ESI analysis; assay type: ADME; settings: read-out: Stability
[6] = Drug metabolism in human liver microsomes assessed as UGT mediated compound […] by measuring parent compound remaining at 5 uM after 60 mins in presence of UDPGA by UPLC/MS/ESI analysis; assay type: ADME; settings: read-out: Stability
[7] = test system: Trypanosoma brucei brucei; test: Antitrypanosomal activity against Trypanosoma brucei brucei Squib 427 infected in Swiss mouse assessed as mouse survival at 50 mg/kg, po bid for 5 days and measured on day 14 post infection; assay type: functional, organism-based
Summary of the method: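 Acute T. b. brucei mouse infection model. Dosing was PO or IP at 10–50 mg/kg, once (SID) or twice (BID) daily for 5 days after infection, with 3 mice per group. […] Read-outs were mean survival time and survivors on day 14 post infection.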

[8] = test system: Trypanosoma brucei brucei; test: Antitrypanosomal activity against Trypanosoma brucei brucei Squib 427 infected in Swiss mouse assessed as mean survival days at 50 mg/kg, po bid for 5 days; assay type: functional
Summary of the method: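 Acute mouse infection model with T. b. brucei. Dosing ran for 5 days after infection, orally or intraperitoneally, once or twice daily. Groups were 3 mice each, with vehicle-treated infected controls. The read-out was mean survival time in days, plus the number of survivors on day 14 post-infection.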

[9] = test system: Trypanosoma brucei brucei; test: Antitrypanosomal activity against Trypanosoma brucei brucei Squib 427 infected in Swiss mouse at 50 mg/kg, po administered as single dose after 24 hrs; assay type: functional, organism-based; settings: Squib 427, 24 h
[10] = Drug metabolism in human plasma assessed as parent compound remaining after 30 mins by UPLC/MS/ESI analysis; assay type: ADME, cell-free; settings: read-out: Stability
[11] = Drug metabolism in human plasma assessed as parent compound remaining after 60 mins by UPLC/MS/ESI analysis; assay type: ADME, cell-free; settings: read-out: Stability
[12] = Drug metabolism in human plasma assessed as parent compound remaining after 1440 mins by UPLC/MS/ESI analysis; assay type: ADME, cell-free; settings: read-out: Stability
Summary of the method: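 Compound incubated in human plasma for 24 h at 37 °C, and the fraction of parent compound remaining was determined.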

[13] = Drug level in Swiss mouse blood infected with Trypanosoma brucei brucei Squib 427 at 50 mg/kg, po bid for 5 days measured after 2 hrs after last dose by UPLC/MS/ESI analysis; assay type: ADME, organism-based; settings: whole blood, read-out: Drug uptake
[14] = Drug level in Swiss mouse blood infected with Trypanosoma brucei brucei Squib 427 at 25 mg/kg, po bid for 5 days measured after 0.5 hrs after last dose by UPLC/MS/ESI analysis; assay type: ADME, organism-based; settings: whole blood, read-out: Drug uptake
[15] = Drug level in Swiss mouse blood infected with Trypanosoma brucei brucei Squib 427 at 25 mg/kg, po bid for 5 days measured after 2 hrs after last dose by UPLC/MS/ESI analysis; assay type: ADME, organism-based; settings: whole blood, read-out: Drug uptake
[16] = Drug level in Swiss mouse blood infected with Trypanosoma brucei brucei Squib 427 at 25 mg/kg, po bid for 5 days measured after 4 hrs after last dose by UPLC/MS/ESI analysis; assay type: ADME, organism-based; settings: whole blood, read-out: Drug uptake
[17] = Drug uptake in Swiss mouse blood at 50 mg/kg, po administered as single dose after 0.5 hrs by UPLC/MS/ESI analysis; assay type: ADME, organism-based; settings: whole blood, read-out: Drug uptake
Summary of the method: (§1)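 Mice were given the compound orally as a single dose of either 25 or 50 mg/kg, one group per dose. Plasma concentrations were followed over time up to 24 h, and the pharmacokinetic parameters were derived from the concentration-time profile.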

[18] = Drug uptake in Swiss mouse blood at 50 mg/kg, po administered as single dose after 1 hr by UPLC/MS/ESI analysis; assay type: ADME, organism-based; settings: whole blood, read-out: Drug uptake; summary of the method: as §1
[19] = Drug uptake in Swiss mouse blood at 50 mg/kg, po administered as single dose after 2 hrs by UPLC/MS/ESI analysis; assay type: ADME, organism-based; settings: whole blood, read-out: Drug uptake; summary of the method: as §1
[20] = Drug uptake in Swiss mouse blood at 50 mg/kg, po administered as single dose after 24 hrs by UPLC/MS/ESI analysis; assay type: ADME, organism-based; settings: whole blood, read-out: Drug uptake; summary of the method: as §1
[21] = Drug uptake in Swiss mouse blood at 25 mg/kg, po administered as single dose after 0.5 hrs by UPLC/MS/ESI analysis; assay type: ADME, organism-based; settings: whole blood, read-out: Drug uptake; summary of the method: as §1
[22] = Drug uptake in Swiss mouse blood at 25 mg/kg, po administered as single dose after 4 hrs by UPLC/MS/ESI analysis; assay type: ADME, organism-based; settings: whole blood, read-out: Drug uptake; summary of the method: as §1
[23] = Tmax in Swiss mouse infected with Trypanosoma brucei brucei Squib 427 at 50 mg/kg, po bid for 5 days after 24 hrs by UPLC/MS/ESI analysis; assay type: ADME, organism-based; settings: in vivo
[24] = Half life in Swiss mouse infected with Trypanosoma brucei brucei Squib 427 at 50 mg/kg, po bid for 5 days after 24 hrs by UPLC/MS/ESI analysis; assay type: ADME, organism-based; settings: in vivo
[25] = Tmax in Swiss mouse infected with Trypanosoma brucei brucei Squib 427 at 25 mg/kg, po administered as single dose after 24 hrs by UPLC/MS/ESI analysis; assay type: ADME, organism-based; settings: in vivo
[26] = Cmax in Swiss mouse infected with Trypanosoma brucei brucei Squib 427 at 25 mg/kg, po administered as single dose after 24 hrs by UPLC/MS/ESI analysis; assay type: ADME, organism-based; design: dose 25 mg/kg, route oral; settings: in vivo
[27] = Clearance in Swiss mouse infected with Trypanosoma brucei brucei Squib 427 at 25 mg/kg, po administered as single dose after 24 hrs by UPLC/MS/ESI analysis; assay type: ADME, organism-based; settings: in vivo
[28] = Cmax in Swiss mouse at 25 mg/kg, po administered as single dose after 24 hrs by UPLC/MS/ESI analysis; assay type: ADME, organism-based; design: dose 25 mg/kg, route oral; settings: in vivo
Summary of the method: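 Mice in groups received one oral dose of 25 or 50 mg/kg. Plasma concentrations were followed over time up to 24 h, and PK parameters including T1/2 were derived from the concentration–time profile.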

[29] = Ratio of Cmax in Swiss mouse at 50 mg/kg, po administered as single dose after 24 hrs by LC-MS analysis to IC50 for antitrypanosomal activity against suramin-sensitive Trypanosoma brucei brucei Squib 427 after 72 hrs by resazurin dye-based fluorimetric analysis; assay type: ADME, organism-based; settings: in vivo
[30] = Protein binding in mouse plasma at 10 uM after 6 hrs by equilibrium dialysis and LC-MS analysis; assay type: ADME, cell-free; settings: read-out: PPB (converted)
[31] = Protein binding in 10% FBS in Trypanosoma brucei culture medium assessed as drug recovery at 2 uM after 6 hrs by equilibrium dialysis and LC-MS analysis; assay type: ADME, cell-free, Bos taurus, Serum; settings: cattle, read-out: Drug recovery
[32] = Protein binding in 10% FBS in Trypanosoma brucei culture medium at 10 uM after 6 hrs by equilibrium dialysis and LC-MS analysis; assay type: ADME, cell-free, Bos taurus, Serum; settings: cattle, read-out: PB

Nc1nc(Nc2ccc(F)cc2)nc(Oc2ccc(F)cc2)n1
IC50 [1]: 600 nM
IC50 (Leishmania infantum): > 64000 nM
remaining at 0.5 h, 5 µM [2]: 80%
remaining at 1 h, 5 µM [3]: 74%
remaining at 0.25 h, 5 µM [4]: 93%
remaining at 0.5 h, 5 µM [5]: 97%
remaining at 1 h, 5 µM [6]: 96%
Activity [7]: inactive
MST [8]: 5.7 days
IC50 [9]: 630 nM
remaining at 0.5 h [10]: 91%
remaining at 1 h [11]: 88%
remaining at 24 h [12]: 87%
concentration at 2 h [13]: 2840 ng/mL
concentration at 0.5 h [14]: 2090 ng/mL
concentration at 2 h [15]: 1100 ng/mL
concentration at 4 h [16]: 204 ng/mL
concentration at 0.5 h [17]: 1780 ng/mL
concentration at 1 h [18]: 1730 ng/mL
concentration at 2 h [19]: 1630 ng/mL
concentration at 24 h [20]: 150 ng/mL
concentration at 0.5 h [21]: 842 ng/mL
concentration at 4 h [22]: 929 ng/mL
Tmax [23]: 1.3 h
half-life [24]: 1.33 h
Tmax [25]: 0.8 h
Cmax [26]: 2690 ng/mL
CL/F [27]: 176 mL/min
Cmax [28]: 1180 ng/mL
Ratio [29]: 10
fraction unbound at 6 h, 10 µM [30]: 0.023
recovery at 6 h, 2 µM [31]: 96.1%
fraction unbound at 6 h, 10 µM [32]: 0.498
